# Measured values collected from several papers.
# Each line is one published result; the experiments were not run side by side.
# Target: TRAF2 and NCK-interacting protein kinase (TNIK, Homo sapiens, UniProt Q9UKE5)
SMILES,observed,mode,method,concentration,endpoint,result
Nc1ncnc2occ(-c3ccc(NC(=O)Nc4cc(C(F)(F)F)ccc4F)cc3)c12,cell-free assay,inhibitor,,20 µM,remaining signal,6.9%
CCC(=O)N[C@H]1CC[C@@H](C(=O)N(C)c2ccc(-c3nc4ccccc4o3)cc2)C1,cell-free assay,,competition with immobilised ligand,1 µM,remaining binding,100%
COc1cc(Cl)c(C(=O)N[C@@H](CN[C@H]2CC[C@@H](N)CC2)Cc2ccc(C#N)cc2)cc1-c1ccc(CN[C@H](C)c2ccc(C)cc2)o1,enzyme activity,inhibitor,,1 µM,remaining activity,100%
CNC(=O)c1cc2c(Oc3ccc(NC(=O)C4(C(=O)Nc5ccc(F)cc5)CC4)cc3)ccnc2cc1OC,enzyme activity,inhibitor,radiometric,1 µM,inhibition,73%
O=C(Nc1cnn(-c2csc(C(=O)NC3COC3)c2)c1)Nc1c(F)cccc1Cl,enzyme activity,inhibitor,,5 µM,remaining activity,84.3%
Cn1c2c(Cl)c(Cl)ccc2c2cc(N)[nH]c(=O)c21,thermal stability,,DSF,10 µM,ΔTm,0.1 °C
COc1cccc2c(NCc3ccccc3)nc(-n3c(N)nc4ccccc43)nc12,target engagement in cells,inhibitor,chemoproteomics,20 mM,inhibition,3.5%
CN1CCC2(CC1)NC(=O)c1c(c3ccc(Cl)c(Cl)c3n1C)C2C#N (racemic),thermal stability,,DSF,10 µM,ΔTm,0 °C
O=C(N[C@H]1CCCCC/C=C\C2C[C@@]2(C(=O)O)NC(=O)[C@@H]2C[C@@H](Oc3ccncc3)CN2C1=O)OC1CCCC1 (some centres unmarked),binding,,competition with immobilised ligand,1 µM,remaining binding,78%
Cn1c2c(c3ccccc31)C(C#N)C(C)(C)NC2=O (centres unmarked),thermal stability,,DSF,10 µM,ΔTm,-0.1 °C
Cc1ccc(C(=O)Nc2ccc(CN3CCN(C)CC3)c(C(F)(F)F)c2)cc1C#Cc1cnc2cccnn12,enzyme activity,inhibitor,,23.5 nM,remaining activity,34%
COc1ccc2cc(OCC3(C(=O)O)CN(C(=O)c4ccc(F)cc4)C3)ccc2c1,cell-free assay,,competition with immobilised ligand,1 µM,remaining binding,61%
Cn1c2c(c3ccc(Cl)c(Cl)c31)C(C#N)C1(CCCCC1)NC2=O (racemic),thermal stability,,DSF,10 µM,ΔTm,0 °C
CN(C)c1ncnc(-c2ccc3nc(Nc4cc(CN5CCN(C(=O)CC(F)(F)F)CC5)ccn4)[nH]c3c2)c1Cl,cell-free assay,,competition with immobilised ligand,1 µM,remaining binding,53%
CCN1CCC2(CC1)NC(=O)c1c(c3ccc(Cl)c(Cl)c3n1C)C2C#N (racemic),thermal stability,,DSF,10 µM,ΔTm,0 °C
C[C@@H]1CN(c2cc(-c3nn(C)c4ccc(OC5(C)CC5)cc34)ncn2)C[C@H](C)O1,cell-free assay,,competition with immobilised ligand,1 µM,remaining binding,80%
Cn1cnc(Br)c1C1=CN(c2ncnc3[nH]cnc23)CCS1,enzyme activity,inhibitor,radiometric,50 nM,inhibition,21.5%
CS(=O)(=O)Nc1cccc(-c2csc(NC(=O)CSc3nc4nccnc4c(=O)n3CCc3ccccc3)n2)c1,enzyme activity,inhibitor,,10 µM,inhibition,-2%
CS(=O)(=O)c1cc(C2(NC(=O)c3cncc4c3cnn4-c3ccc(F)cc3)CC2)ccn1,cell-free assay,,competition with immobilised ligand,1 µM,remaining binding,95%
Cn1c2c(c3ccc(Cl)c(Cl)c31)C(C#N)C1(CCN(C(=O)OC(C)(C)C)CC1)NC2=O (racemic),thermal stability,,DSF,10 µM,ΔTm,-0.1 °C
